Results on 24 molecules are retold here after ChEMBL document CHEMBL1132231, “New generation dopaminergic agents. 6. Structure-activity relationship studies of a series of 4-(aminoethoxy)indole and 4-(aminoethoxy)indolone derivatives based on the newly discovered 3-hydroxyphenoxyethylamine D2 template” (J Med Chem, 1999).

The target of test [1] is T1, 5-hydroxytryptamine receptor 1A (Rattus norvegicus, UniProt P19327).
T1 sequence (P19327 whole entry): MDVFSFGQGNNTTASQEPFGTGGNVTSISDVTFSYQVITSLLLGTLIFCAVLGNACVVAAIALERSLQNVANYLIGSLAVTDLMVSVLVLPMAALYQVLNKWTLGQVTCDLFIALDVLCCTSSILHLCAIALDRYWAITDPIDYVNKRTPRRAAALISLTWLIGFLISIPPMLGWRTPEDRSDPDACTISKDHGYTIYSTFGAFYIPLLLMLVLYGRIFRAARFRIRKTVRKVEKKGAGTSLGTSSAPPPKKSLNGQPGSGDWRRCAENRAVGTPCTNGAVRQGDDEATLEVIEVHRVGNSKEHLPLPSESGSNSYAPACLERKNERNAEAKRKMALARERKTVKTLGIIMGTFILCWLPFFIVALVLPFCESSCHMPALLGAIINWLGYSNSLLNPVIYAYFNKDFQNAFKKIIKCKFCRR
The test is described as follows: In vitro binding affinity towards 5-hydroxytryptamine 1A receptor by the displacement of [3H]8-OH-DPAT radioligand in rat hippocampal homogenates. The test is classed as tissue-based, Hippocampus.

Test [2] has as its target T2, Adrenergic receptor alpha-1 (Rattus norvegicus, UniProt P15823+P23944+P43140).
T2 sequence (P15823 whole entry): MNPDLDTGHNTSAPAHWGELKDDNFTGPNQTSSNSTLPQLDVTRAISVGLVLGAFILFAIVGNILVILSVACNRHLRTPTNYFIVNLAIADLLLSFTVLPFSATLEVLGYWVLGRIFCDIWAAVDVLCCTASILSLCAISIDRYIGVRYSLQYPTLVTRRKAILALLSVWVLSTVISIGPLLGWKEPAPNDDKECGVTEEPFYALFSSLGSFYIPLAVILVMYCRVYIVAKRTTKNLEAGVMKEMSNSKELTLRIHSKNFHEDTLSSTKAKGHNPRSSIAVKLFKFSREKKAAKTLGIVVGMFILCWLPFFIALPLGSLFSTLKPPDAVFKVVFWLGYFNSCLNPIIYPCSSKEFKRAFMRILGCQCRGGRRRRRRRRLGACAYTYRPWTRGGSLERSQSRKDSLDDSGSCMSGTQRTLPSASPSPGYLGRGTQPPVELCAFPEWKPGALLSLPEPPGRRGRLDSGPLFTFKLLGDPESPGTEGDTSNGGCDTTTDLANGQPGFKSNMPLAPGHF
T2 sequence (P23944 whole entry): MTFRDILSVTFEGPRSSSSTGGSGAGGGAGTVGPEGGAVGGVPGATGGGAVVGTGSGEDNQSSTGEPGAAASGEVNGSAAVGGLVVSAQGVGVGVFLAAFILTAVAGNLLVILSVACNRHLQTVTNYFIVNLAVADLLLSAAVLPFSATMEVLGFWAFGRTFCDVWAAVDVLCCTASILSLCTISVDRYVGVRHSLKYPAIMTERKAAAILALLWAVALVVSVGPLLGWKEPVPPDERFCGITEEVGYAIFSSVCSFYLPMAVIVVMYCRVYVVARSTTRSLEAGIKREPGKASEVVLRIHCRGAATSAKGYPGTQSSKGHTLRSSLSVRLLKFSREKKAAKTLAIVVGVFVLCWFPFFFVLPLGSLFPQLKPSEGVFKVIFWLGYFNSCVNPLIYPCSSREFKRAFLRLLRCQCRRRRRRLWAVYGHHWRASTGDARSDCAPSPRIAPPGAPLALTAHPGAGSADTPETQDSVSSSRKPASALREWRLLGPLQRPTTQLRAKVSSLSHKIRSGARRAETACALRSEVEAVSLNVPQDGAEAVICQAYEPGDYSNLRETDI
T2 sequence (P43140 whole entry): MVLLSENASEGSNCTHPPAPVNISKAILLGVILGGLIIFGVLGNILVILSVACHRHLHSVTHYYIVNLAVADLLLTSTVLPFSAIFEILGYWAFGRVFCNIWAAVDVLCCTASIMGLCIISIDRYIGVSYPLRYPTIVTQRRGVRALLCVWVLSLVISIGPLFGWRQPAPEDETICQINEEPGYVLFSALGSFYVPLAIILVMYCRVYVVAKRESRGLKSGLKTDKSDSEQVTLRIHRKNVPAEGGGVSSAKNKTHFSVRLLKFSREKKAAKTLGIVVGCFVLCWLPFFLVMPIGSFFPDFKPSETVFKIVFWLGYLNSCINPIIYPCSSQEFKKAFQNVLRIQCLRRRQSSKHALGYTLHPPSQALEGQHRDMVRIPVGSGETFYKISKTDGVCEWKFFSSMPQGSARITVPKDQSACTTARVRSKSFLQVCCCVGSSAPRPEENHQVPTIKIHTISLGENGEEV
The test is described as follows: In vitro binding affinity towards Alpha-1 adrenergic receptor by the displacement of [3H]prazosin radioligand in rat cortical homogenates. On the technique in general: In a radioligand displacement assay an active substance lowers the binding of a labelled ligand.

The target of test [3] is T2, Adrenergic receptor alpha-1. Kind of test: In vitro binding affinity towards alpha-1 adrenergic receptor by the displacement of [3H]prazosin radioligand in rat cortical homogenates. A digest of the protocol: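 Rat cortical homogenates labelled with [3H]prazosin (0.2 nM), incubated 30 min at 25 °C. Stopped with cold 50 mM Tris pH 7.4, then rapid filtration. Triplicate, at least eight concentrations. Nonlinear regression gave IC50, converted to apparent Ki by Cheng-Prusoff. Means of at least two experiments ± SEM; values without SEM are single determinations.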

Test [4] concerns the target T1, 5-hydroxytryptamine receptor 1A. The test is described as follows: The compound was tested for binding affinity on [3H]8-OH-DPAT as specific ligand on 5-hydroxytryptamine 1A receptor in rat hippocampus. Format: tissue-based. A digest of the protocol: (§1)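 Rat hippocampal homogenates labelled with [3H]-8-OH-DPAT (1.8 nM), incubated 10 min at 37 °C. Stopped with cold 50 mM Tris pH 7.7. Test compounds run in triplicate at at least eight concentrations. IC50 found by nonlinear regression and converted to apparent Ki by Cheng-Prusoff. Ki values are means of at least two experiments ± SEM; values without SEM are single determinations.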

The target of test [5] is T3, D(2) dopamine receptor (Rattus norvegicus, UniProt P61169). The test is described as follows: In vitro low binding affinity towards Dopamine receptor D2 by the displacement of [3H]spiperone radioligand in rat striatal membranes. The test is classed as cell membranes, Membrane.
T3 sequence (P61169 whole entry): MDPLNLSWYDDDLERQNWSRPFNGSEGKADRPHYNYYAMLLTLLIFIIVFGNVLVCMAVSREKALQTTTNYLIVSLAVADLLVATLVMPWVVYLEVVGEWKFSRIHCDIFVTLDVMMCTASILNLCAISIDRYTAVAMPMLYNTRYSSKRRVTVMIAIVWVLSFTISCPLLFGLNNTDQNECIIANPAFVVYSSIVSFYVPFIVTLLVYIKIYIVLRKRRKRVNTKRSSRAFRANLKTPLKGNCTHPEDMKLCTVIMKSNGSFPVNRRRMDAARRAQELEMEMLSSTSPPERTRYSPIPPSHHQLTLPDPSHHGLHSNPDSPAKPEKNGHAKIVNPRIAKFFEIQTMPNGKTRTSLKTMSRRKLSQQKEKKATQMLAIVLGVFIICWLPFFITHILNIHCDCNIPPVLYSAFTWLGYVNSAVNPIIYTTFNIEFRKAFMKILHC
Test [6] deals with T3, D(2) dopamine receptor. The test is described as follows: In vitro high binding affinity towards Dopamine receptor D2 by the displacement of [3H]quinpirole radioligand in rat striatal membranes. The test is classed as cell membranes, Membrane.
Test [7] concerns the target D(2) dopamine receptor (Rattus norvegicus) (UniProt P61169). Kind of test: Ratio of Dopamine D2 receptor (low)and Dopamine D2 receptor (high). The gist of the method:
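Ratio Ki(low)/Ki(high). Ki(low) comes from displacement of 1 nM [3H]spiperone in striatal membranes with 1 mM GppNHp and NaCl, 37 °C for 5 min. […] Both Ki values derived by Cheng-Prusoff from nine concentrations in triplicate; the ratio serves as an estimate of intrinsic activity.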

Test [8] concerns the target T1, 5-hydroxytryptamine receptor 1A. The test is described as follows: In vitro binding affinity towards 5-hydroxytryptamine 1A r receptor by the displacement of [3H]8-OH-DPAT radioligand in rat hippocampal homogenates. Format: tissue-based, Hippocampus. The gist of the method:
as §1

Sequence of D(2) dopamine receptor (Rattus norvegicus) (P61169 whole entry): as above

The Ki is the equilibrium dissociation constant of an inhibitor or competing ligand from its target. The low end stands for tighter binding, the high end for weaker binding. In the case of `O=C1Cc2c(OCCNCc3cccs3)ccc(Cl)c2N1`, the figures for the Ki in test [1] and in test [2] were 59 nM and 5 nM, respectively.
As for `c1ccc(CNCCOc2cccc3[nH]ccc23)cc1`, the Ki in test [3] turned out to be 675 nM; in test [4], 18 nM; at D(2) dopamine receptor [5], 39.3 nM; at D(2) dopamine receptor [6], 9.7 nM. Besides, in test [7], the Ratio was determined as 4.
For the molecule `O=C1Cc2c(OCCN3CCc4ccccc4C3)ccc(F)c2N1`, the Ki was determined as 5.02 nM at D(2) dopamine receptor [5], 25 nM in test [1], 128 nM in test [2] and 0.86 nM at D(2) dopamine receptor [6].
The like results for `O=C1Cc2c(OCCNCc3ccc(Cl)cc3)ccc(Cl)c2N1` were, in that order, 4.1 nM, 1890 nM, 134 nM and 1.4 nM.
Turning to `O=C1Cc2c(OCCNCc3cccs3)ccc(F)c2N1`, the Ki is 21.8 nM on D(2) dopamine receptor [5], 39 nM in test [1], 32 nM in test [2] and 0.66 nM at D(2) dopamine receptor [6].
The like results for `O=C1Cc2c(OCCNCc3ccsc3)ccc(F)c2N1` were, in that order, 17.8 nM, 24 nM, 39 nM and 0.84 nM.
For `O=C1Cc2c(OCCNCc3ccsc3)ccc(Cl)c2N1`, in that order: 3.32 nM, 83 nM, 14 nM and 0.24 nM.
For `O=C1Cc2c(OCCNCc3ccc(-c4ccccc4)cc3)ccc(F)c2N1`, in that order: 27.4 nM, 340 nM, 220 nM and 4.8 nM.
Turning to `O=C(c1c[nH]c2cccc(OCCNCc3ccccc3)c12)C(F)(F)F`, the Ki in test [3] stood at 60 nM; in test [4], 30 nM; at D(2) dopamine receptor [5], 16.6 nM; on D(2) dopamine receptor [6] it was 3 nM. In addition, the Ratio in test [7] is 6.
Take `Clc1c[nH]c2cccc(OCCNCCCCc3ccccc3)c12`: the Ki in test [3] amounted to 8.5 nM; on D(2) dopamine receptor [5], 15.7 nM; on D(2) dopamine receptor [6] it was 4.8 nM; in test [8], 0.5 nM. The Ratio in test [7] was 3.
With `CNCCOc1cccc2c1CC(=O)N2`, the Ki in test [3] is 1057 nM; at D(2) dopamine receptor [5], 147 nM; in test [1] it was 276 nM; at D(2) dopamine receptor [6] it was 2 nM. Also, in test [7], the Ratio is 74.
The like results for `O=C1Cc2c(ccc3c2O[C@@H](CNCc2ccccc2)CC3)N1` were, in that order, 165 nM, 5.9 nM, 8.5 nM, 0.14 nM and 42.
The like results for `NCCOc1ccc(F)c2c1CC(=O)N2` were, in that order, 25 nM, 916 nM, 25 nM, 12.1 nM and 76.
Take `O=C1Cc2c(OCCNCc3ccccc3)ccc(F)c2N1`: the Ki was found to be 5.3 nM at D(2) dopamine receptor [5], 535 nM in test [1], 52 nM in test [2] and 0.63 nM on D(2) dopamine receptor [6].
The like results for `NCCOc1cccc2c1CC(=O)N2` were, in that order, 268 nM, 664 nM, 11081 nM and 6.93 nM.
Take `Clc1ccc(OCCNCc2ccccc2)c2cc[nH]c12`: the Ki was 138.5 nM in test [3], 14.4 nM at D(2) dopamine receptor [5], 193 nM in test [1] and 7.4 nM at D(2) dopamine receptor [6]. In addition, the Ratio in test [7] came out at 2.
For `O=C1Cc2c(OCCNCc3ccc(F)cc3)ccc(Cl)c2N1`, the Ki was found to be 431 nM in test [3], 13.8 nM on D(2) dopamine receptor [5], 6560 nM in test [1] and 1.3 nM at D(2) dopamine receptor [6]. Besides, the Ratio in test [7] was 11.
As to `O=C1Cc2c(cccc2OCCNCc2ccccc2)N1`, the Ki at D(2) dopamine receptor [5] was found to be 11.4 nM; in test [1], 306 nM; in test [2], 1448 nM; at D(2) dopamine receptor [6] it was 0.21 nM.
With `O=C1Cc2c(OCCNCc3cccc(-c4ccccc4)c3)ccc(F)c2N1`, the Ki in test [1] was 625 nM; in test [2] it was 2899 nM.
Take `Cc1ccc(CNCCOc2ccc(Cl)c3c2CC(=O)N3)cc1`: the Ki in test [3] worked out at 334 nM; on D(2) dopamine receptor [5], 5.5 nM; in test [1], 1170 nM; at D(2) dopamine receptor [6] it was 0.64 nM. The Ratio in test [7] was determined as 9.
Turning to `c1ccc(CNC[C@H]2CCc3ccc4[nH]ccc4c3O2)cc1`, the Ki at D(2) dopamine receptor [5] came to 35.9 nM; in test [1], 0.4 nM; in test [2], 24 nM; at D(2) dopamine receptor [6], 1.9 nM.
As for `O=C1Cc2c(OCCNCC3CCCCC3)ccc(F)c2N1`, the Ki on D(2) dopamine receptor [5] came out at 5.6 nM; in test [1] it was 17 nM; in test [2], 380 nM; on D(2) dopamine receptor [6] it was 0.65 nM.
For `O=C1Cc2c(OCCN3Cc4ccccc4C3)ccc(Cl)c2N1`, in that order: 2.85 nM, 41 nM, 85 nM and 0.44 nM.
For `CN(CCOc1cccc2c1CC(=O)N2)Cc1ccccc1`, in that order: 49.6 nM, 6260 nM, 4829 nM and 0.76 nM.
